Screens (PubChem)
LANA-H2B inh: blocks KSHV LANA binding to histone H2A/H2B. Q9QR71. cell-free LANA-H2A/H2B peptide, fluorescence polarization. inhibition, % (concentration not given with the values). actives 0.6% (n = 320,000). AID 2629; in the data active = inhibition mostly above about 10%, no sharp cut-off; inactive = mostly below about 6.7%
Target sequence (Q9QR71 whole entry, looked up): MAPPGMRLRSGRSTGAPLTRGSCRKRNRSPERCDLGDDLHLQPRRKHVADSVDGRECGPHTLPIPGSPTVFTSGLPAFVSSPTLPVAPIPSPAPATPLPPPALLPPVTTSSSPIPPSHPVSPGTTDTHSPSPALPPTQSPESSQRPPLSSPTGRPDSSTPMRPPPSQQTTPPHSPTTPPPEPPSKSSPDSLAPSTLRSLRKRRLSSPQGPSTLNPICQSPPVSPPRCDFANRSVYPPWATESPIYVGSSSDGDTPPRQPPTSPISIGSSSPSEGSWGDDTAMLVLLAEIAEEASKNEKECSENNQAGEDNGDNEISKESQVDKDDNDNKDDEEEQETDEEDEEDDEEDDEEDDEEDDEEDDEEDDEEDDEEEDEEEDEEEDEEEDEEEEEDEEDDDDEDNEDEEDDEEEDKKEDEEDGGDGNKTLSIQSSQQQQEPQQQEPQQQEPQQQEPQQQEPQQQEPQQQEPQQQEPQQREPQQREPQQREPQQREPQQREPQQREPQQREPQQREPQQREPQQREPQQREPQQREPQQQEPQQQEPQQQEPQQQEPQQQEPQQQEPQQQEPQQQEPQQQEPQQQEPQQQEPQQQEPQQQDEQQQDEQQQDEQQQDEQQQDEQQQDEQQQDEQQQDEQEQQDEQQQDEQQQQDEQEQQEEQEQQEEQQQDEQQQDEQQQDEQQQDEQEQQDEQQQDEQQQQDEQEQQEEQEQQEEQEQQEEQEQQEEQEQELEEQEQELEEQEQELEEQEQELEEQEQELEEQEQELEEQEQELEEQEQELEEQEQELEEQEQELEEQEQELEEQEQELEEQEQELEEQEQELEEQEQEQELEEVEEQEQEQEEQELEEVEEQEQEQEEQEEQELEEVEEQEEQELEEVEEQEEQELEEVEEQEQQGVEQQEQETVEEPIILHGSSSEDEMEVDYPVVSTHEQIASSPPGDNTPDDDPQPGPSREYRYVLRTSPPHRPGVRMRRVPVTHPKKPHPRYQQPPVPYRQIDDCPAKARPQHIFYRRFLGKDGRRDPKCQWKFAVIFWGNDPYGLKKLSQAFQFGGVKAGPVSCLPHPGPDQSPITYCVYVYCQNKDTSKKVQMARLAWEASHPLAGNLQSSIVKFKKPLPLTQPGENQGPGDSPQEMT
GPR7 antag: blocks human GPR7 receptor signaling; GPR7-expressing cells, fluorescence antagonist assay; P48145; inhibition, % at 4.4 µM; AID 1861; actives 1.1% (n = 290,000); in the data active = inhibition above about 16%, passing the limit was not always enough;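 also: cells stimulated with the agonist NPW; 0% = agonist with vehicle and 100% = vehicle without agonist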
TRPN1 ag: activates the zebrafish TRPN1 channel. actives 0.18% (n = 220,000). activation, % at 3 µM. HEK293 zebrafish TRPN1-YFP, Fluo-8 calcium fluorescence; 100% = response to 87 µM carbachol;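 active = activation above its plate's cutoff, the mean activation of test wells on that plate plus 3 SD, cut at about 19% in these data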;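 also: 0% = DMSO alone and 100% = 87 µM carbachol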
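Material – zebrafish TRPN1-YFP in HEK293 cells · Doses – 3 µM single point · Schedule – dye 1 h 37 °C plus 30 min RT · Signal – Fluo-8 calcium fluorescence, excitation 470-495 nm, emission 515-575 nm · Read-out – % activation versus carbachol response · Control set – carbachol high, DMSO low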
TAAR1 antagonist: antagonists of human TAAR1; Q96RJ0; CHO RD-HGA16 TAAR1, Fluo-8 calcium fluorescence, antagonist; inhibition, % at 3 µM; actives 1.5% (n = 360,000); AID 624466;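 active = inhibition above a per-plate cutoff, the mean inhibition of test compounds on that plate plus 3 SD, cut at about 49% in these data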;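 also: 0% = DMSO plus EC80 beta-PEA response and 100% = DMSO alone without agonist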
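System: CHO RD-HGA16 cells bearing hTAAR1. Reagent: EC80 β-phenethylamine stimulus. Schedule: seeding 17-24 h prior, 75-min 37 °C, 30-min RT dye loading. Signal: Fluo-8 intracellular calcium dye fluorescence, real-time kinetic reads. Read-out: % inhibition from peak post-agonist over basal fluorescence ratio. Benchmarks: vehicle wells and EC80 agonist wells. Replicates: n of 1.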
TAAR1 ag: human TAAR1 agonism | Q96RJ0 | CHO RD-HGA16 TAAR1, Fluo-8 calcium fluorescence; vehicle wells 0%, saturating PEA agonist 100% | activation, % at 3 µM | actives 0.99% (n = 360,000) | AID 624467;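 active = activation above the mean activation of all test compounds in the run plus 3 SD, cut at about 38% in these data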
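System: CHO-derived RD-HGA16 cells with stable Gα16 and human TAAR1. Times: 17-24 h plating, Fluo-8 75 min 37 °C, 30 min RT. Measured by: calcium-sensitive Fluo-8 signal, excitation 470-495, emission 515-575 nm. Read-out basis: % activation relative to PEA EC100 response. Control set: DMSO and PEA EC100. Repeats: no replicates (n 1).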
TRPML3 ag: agonists of human TRPML3 channel | actives 0.29% (n = 220,000) | Q8TDD5 | activation, % at 3 µM | HEK293 TRPML3-YFP, Fluo-8 calcium fluorescence; 100% = the carbachol control signal;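 active = activation above its plate's cutoff, the mean activation of the plate's test wells plus 3 SD, cut at about 12% in these data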;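 also: 0% = DMSO only wells and 100% = carbachol wells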
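Material: TRPML3-YFP stable HEK293 cells | Dosing: One concentration, 3 µM nominal, 0.3% DMSO | Timing: 125 s total fluorescence read per well | Technique: Fluo-8 calcium dye fluorescence, ex 470-495, em 515-575 nm | Measure: Percent activation from peak-to-basal fluorescence ratio, scaled between DMSO and carbachol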
* = called active by the depositor; . = not tested or not shown; + = active, no number. Hits are enriched below; roughly 3.4% of the tested compounds scored in any of these assays.

SMILES	LANA-H2B inh	GPR7 antag	TRPN1 ag	TAAR1 antagonist	TAAR1 ag	TRPML3 ag
COC(=O)C1=C(C)N(C)C(=NCc2cccc(C(F)(F)F)c2)NC1c1cccc(Cl)c1 (stereo not given)	.	.	.	24	19	.
CN(C)c1ccc(/C=C(/C#N)C(=O)NCc2ccccc2)o1	-7	-2	20*	18	31	20*
COc1ccc(NC(=O)CSc2nn3c(=O)c(C)nnc3s2)cc1	28*	-18	.	-13	0	.
COc1cccc(/C=N/NC(=O)c2cc3c(OC)cccc3[nH]2)c1OC	1	4	0	55*	9	0
Cc1ccc(CNc2nc(N)c([N+](=O)[O-])c(NCCO)n2)cc1	-4	-16	0	-1	8	0
O=C(COc1ccccc1)NNC(=O)c1cc2ccccc2o1	2	-3	-2	-27	5	0
CCCCCCCCN1C(=O)[C@H](CC(=O)N2CCN(C(=O)C3CC3)CC2)C[C@@]2(C(=O)OC)CC(C)(C)CC=C12	.	.	.	-8	-2	.
CN(Cc1ccc(OC(F)F)cc1)C(=O)c1cccc(S(=O)(=O)N2CCN(Cc3ccccc3)CC2)c1	.	.	.	49*	5	.
COC(=O)[C@]12C[C@H](CC(=O)NCCC(C)C)C(=O)N(Cc3ccc4c(c3)OCO4)C1=C[C@H](C(C)(C)C)O[C@@H]2C	.	.	.	-32	-2	.
COc1cccc2cc(C(C)N(CCCN3CCOCC3)C(=S)Nc3cc(C)ccc3C)oc12 (stereo not given)	6	-3	1	-30	-3	1
CS(=O)(=O)N1CCN(c2ccc(NC(=O)C(c3ccccc3)c3ccccc3)cc2)CC1	-2	-1	0	-4	5	-1
COc1cc(-c2ccc3oc(-c4ccsc4)cc(=O)c3c2)cc(OC)c1OC	0	.	.	50*	9	.
C[C@H](CO)N1C[C@H](C)[C@@H](CN(C)C(=O)Nc2ccc(C(F)(F)F)cc2)Oc2ccc(NC(=O)Nc3ccccc3)cc2C1=O	143*	.	.	-11	4	.
Cc1cccc(C)c1OCC(O)CN (stereo not given)	2	-11	2	-16	41*	0
COc1ccc(CCN2C(=S)N(C)C(=O)C2CC(=O)Nc2ccc(OC)cc2)cc1 (stereo not given)	2	5	2	26	13	1
COC(=O)C1=C(C)N(Cc2ccccc2)C(=NCc2ccc(OC)cc2)N[C@H]1c1ccccc1	-1	.	.	20	29	.
COc1ccc(-c2cc(C(=O)Nc3cc(S(=O)(=O)N4CCOCC4)ccc3N3CCOCC3)c3ccccc3n2)cc1	1	-10	1	54*	21	1
COc1ccc(/C=C2\N=C3CCCCCN3C2=O)cc1OC	-4	-5	-1	3	1	0
CC(C(=O)NCc1ccc(Cl)cc1)n1cccc1C(=O)c1ccccc1 (stereo not given)	19*	13	.	-21	4	.
CN(c1cccc(NC(=O)CN(c2ccc(Cl)c(Cl)c2)S(=O)(=O)c2ccccc2)c1)S(C)(=O)=O	-4	0	0	57*	9	0
CN(C)CCCN(C(=O)c1ccc2c(c1)CCCC2)c1nc2cc3c(cc2s1)OCO3	-3	12	.	-7	41*	.
Cc1ccc(C2C(C(=O)c3cccs3)=C(O)C(=O)N2c2nnc(C)s2)cc1 (stereo not given)	13	8	42*	-47	4	22*
CC(=O)O[C@H]1CC[C@]2(C)C3CC[C@]4(C)[C@@H]([C@H](C)/C=C/[C@H](C)C(C)C)CC[C@H]4[C@@]34C=C[C@]2(C1)N(C(=O)c1ccccc1)O4 (stereo not given in full)	.	.	.	-22	-1	.
CC(C)=CC(=O)NCC1CCN(C(=O)C(=O)c2cc3ccccc3o2)CC1	.	.	.	-3	4	.
O=C(Nc1cccc(NC(=O)c2ccccc2Cl)c1)c1ccc([N+](=O)[O-])o1	-3	1	.	55*	17	.
SMILES	LANA-H2B inh	GPR7 antag	TRPN1 ag	TAAR1 antagonist	TAAR1 ag	TRPML3 ag
CN(CC(=O)Nc1ccccc1Cl)C(=O)CN1C(=O)C2CC=CCC2C1=O (stereo not given)	-5	.	.	-4	7	.
CN(C)CCCNc1nc(-c2ccccc2)c2c(c1C#N)CC(C)(C)OC2	3	0	1	0	-4	1
O=C(CS(=O)c1ccc(F)cc1)N1CCOCC1 (stereo not given)	-1	-5	.	-18	4	.
Cc1cc(Nc2cccc(Cl)c2)nc(NCc2ccccc2)n1	2	2	0	0	38*	3
N=C1/C(=C/c2coc3ccccc3c2=O)C(=O)N=C2SC(c3ccco3)=NN12	-5	9	15	.	.	6
CC(=O)n1cc(N(C(=O)CCl)c2ccc([N+](=O)[O-])cc2)c2ccccc21	-7	21*	4	16	16	2
COc1cc(/C=N/NC(=O)C(NC(=O)c2ccccc2)c2n[nH]c(=O)c3ccccc23)ccc1OCC(N)=O (stereo not given)	22*	0	.	0	5	.
N#C/C(=C/c1ccc(N2CCOCC2)o1)c1ccc(Cl)cc1	10*	-1	0	26	13	1
O=C1CC(=O)Nc2cc(S(=O)(=O)N3CCOc4ccc(Cl)cc43)ccc2N1	31*	-9	.	2	1	.
COc1ccc(Br)cc1/C=C/C(=O)c1ccc(NC(C)=O)cc1	2	6	2	56*	13	2
COc1ccc(Cl)cc1NC(=O)C1CCCN(S(C)(=O)=O)C1 (stereo not given)	0	-2	.	-19	2	.
O=C(COC(=O)COc1ccccc1)Nc1ncc([N+](=O)[O-])s1	2	.	.	-7	20	.
Cc1ccc(N2CC(C(=O)N3CCN(Cc4ccc5c(c4)OCO5)CC3)CC2=O)cc1 (stereo not given)	52*	-10	.	13	-2	.
CCOc1ccc(OCCC(=O)OCC(=O)NC2CCCC2)cc1	-5	.	.	0	10	.
CCCCNC(=O)c1nc(C2CCN(S(=O)(=O)c3ccc(C(F)(F)F)cc3)CC2)oc1-c1ccccc1	.	.	.	-10	2	.
C/C(=N\NC(=O)c1nnn(-c2nonc2N)c1C)c1ccc(-c2ccccc2)cc1	6	20*	.	0	7	.
Cc1nc2c(OCc3ccc(F)c(F)c3)cccn2c1N(C)C(=O)CCC1CCCC1	.	.	.	34	2	.
Nc1nonc1-n1nnc(C(=O)N/N=C/c2cccnc2)c1-c1ccccc1	12	-10	.	-22	15	.
COCCCNC(=O)CSc1nc2ccccc2c(=O)n1CCc1ccc(S(N)(=O)=O)cc1	3	-2	.	57*	10	.
COc1cccc(/C=C2\SC(=S)N(C(C)C(=O)NC3C=CS(=O)(=O)C3)C2=O)c1 (stereo not given)	28*	-15	.	3	1	.
COc1ccc(CCN2CCC(CN3C(=S)NC[C@@H]3Cc3ccccc3)CC2)cc1OC	.	.	.	-2	1	.
